Publication PMC5551971 (ACS chemical biology, 2017)
Entries after “also recorded” stand apart in the source; their conditions may differ.

Tests used:
[1] = test system: H322, A427, H1155 and H1648 NSCLC cells; experiment: Cell viability of NSCLC cell lines, 72 h treatment; type: cell-based; settings: several NSCLC cell lines, single agent
PLK1 [2] = target: T1, PLK1 (Homo sapiens, UniProt P53350); experiment: In vitro kinase assay; type: biochemical
H322 cells [3] = experiment: Immunoblot analysis of γH2AX; type: cell-based; settings: 4 h; for induction of DNA damage (γH2AX): parental H322 and cWEE1 control cells, AZD1775 1 μM or cisplatin 17 μM
In short: (§1)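 H322 cells and H322-derived CRISPR-Cas9 clones were used: WEE1 knockouts made by targeting the exon 1/intron 1 splice site, plus a control clone with WEE1 intact. Cells were exposed for 4 h to 1 μM test compound or to cisplatin (14 μM in the H322/H1648 comparison; 17 μM in the parental/clone comparison). γH2AX and total H2AX were detected by immunoblot, tracking the ~16 kDa and mono-ubiquitinated ~25 kDa γH2AX bands.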

H322 cells [4] = experiment: Immunoblot analysis of PARP1 and caspase 3 cleavage; type: cell-based
[5] = test system: cWEE1-KO[18] and cWEE1-KO[19] H322 WEE1 knockout clones; experiment: CellTiterGlo viability of H322 WEE1 CRISPR-Cas9 knockout clones; type: cell-based; settings: 72 h
LYN = LYN (Homo sapiens, UniProt P07948); experiment: In vitro kinase assay panel; type: biochemical; settings: 100 nM or 1000 nM AZD1775
LYN, sequence (P07948 whole entry): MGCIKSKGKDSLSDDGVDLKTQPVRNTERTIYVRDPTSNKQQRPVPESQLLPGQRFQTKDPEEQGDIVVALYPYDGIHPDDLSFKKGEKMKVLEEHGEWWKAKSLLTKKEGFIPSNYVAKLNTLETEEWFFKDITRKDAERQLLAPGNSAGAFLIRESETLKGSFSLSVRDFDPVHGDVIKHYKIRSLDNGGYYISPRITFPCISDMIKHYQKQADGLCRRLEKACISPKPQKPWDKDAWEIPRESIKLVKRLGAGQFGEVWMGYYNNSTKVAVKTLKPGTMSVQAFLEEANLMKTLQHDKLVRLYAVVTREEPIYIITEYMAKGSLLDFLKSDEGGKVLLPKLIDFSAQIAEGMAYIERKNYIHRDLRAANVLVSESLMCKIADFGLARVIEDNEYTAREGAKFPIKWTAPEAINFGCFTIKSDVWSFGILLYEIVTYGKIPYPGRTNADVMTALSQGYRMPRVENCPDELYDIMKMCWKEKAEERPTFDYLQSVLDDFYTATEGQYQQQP

SRC = SRC (Homo sapiens, UniProt P12931); experiment: In vitro kinase assay panel; type: biochemical; settings: 100 nM or 1000 nM AZD1775
SRC, sequence (P12931 whole entry): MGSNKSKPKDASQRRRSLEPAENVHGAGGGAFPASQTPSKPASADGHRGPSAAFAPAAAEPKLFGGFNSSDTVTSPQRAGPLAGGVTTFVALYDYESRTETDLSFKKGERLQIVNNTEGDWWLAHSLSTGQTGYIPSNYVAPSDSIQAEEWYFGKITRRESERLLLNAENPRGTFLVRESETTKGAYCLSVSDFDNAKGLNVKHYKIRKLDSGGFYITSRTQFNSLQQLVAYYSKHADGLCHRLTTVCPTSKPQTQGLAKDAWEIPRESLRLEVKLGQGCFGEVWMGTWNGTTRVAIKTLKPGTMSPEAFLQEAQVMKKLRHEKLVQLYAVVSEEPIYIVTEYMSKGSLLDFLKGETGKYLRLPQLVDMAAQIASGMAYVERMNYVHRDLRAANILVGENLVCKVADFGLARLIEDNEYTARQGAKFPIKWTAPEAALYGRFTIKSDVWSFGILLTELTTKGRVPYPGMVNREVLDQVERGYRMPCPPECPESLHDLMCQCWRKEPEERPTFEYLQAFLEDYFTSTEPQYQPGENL

PLK1 [6] = target: T1, PLK1; experiment: In vitro kinase assay panel; type: biochemical; settings: 100 nM or 1000 nM AZD1775
PLK1 [7] = target: T1, PLK1; experiment: i-AZD1775 affinity pulldown with AZD1775 competition, PLK1 immunoblot; type: binding; settings: H322 whole cell lysates, 20 μM free AZD1775
[8] = test system: cWEE1-KO[18] and cWEE1-KO[19] H322 WEE1 knockout clones; experiment: Immunoblot analysis of γH2AX in WEE1 CRISPR-Cas9 knockout clones; type: cell-based; settings: 4 h, 1 μM AZD1775
In short: as §1

T1 sequence (P53350 whole entry): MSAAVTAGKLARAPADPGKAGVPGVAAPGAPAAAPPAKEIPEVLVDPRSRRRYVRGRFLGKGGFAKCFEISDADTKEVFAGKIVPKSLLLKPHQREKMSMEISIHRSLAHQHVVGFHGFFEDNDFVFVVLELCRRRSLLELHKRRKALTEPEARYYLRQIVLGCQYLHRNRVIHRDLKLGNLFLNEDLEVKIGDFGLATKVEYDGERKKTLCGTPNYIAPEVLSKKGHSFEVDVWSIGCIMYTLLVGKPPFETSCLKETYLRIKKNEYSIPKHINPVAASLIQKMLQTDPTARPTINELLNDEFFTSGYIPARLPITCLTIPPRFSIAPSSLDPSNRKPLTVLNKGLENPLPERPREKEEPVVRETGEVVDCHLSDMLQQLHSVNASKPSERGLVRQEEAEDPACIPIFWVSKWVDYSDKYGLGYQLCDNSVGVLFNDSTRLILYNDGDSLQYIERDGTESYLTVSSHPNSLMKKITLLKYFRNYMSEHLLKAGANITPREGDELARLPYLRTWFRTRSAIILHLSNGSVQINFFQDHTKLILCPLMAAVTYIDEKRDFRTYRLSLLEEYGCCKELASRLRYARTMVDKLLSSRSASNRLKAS

SMILES | inhibition of viability, potency [1] | IC50 (PLK1 [2]) | phosphorylation of Serine 139 in histone H2AX (γH2AX) (H322 cells [3]; H322 cells, 1 μM AZD1775) | induction of DNA damage (γH2AX) (H322 cells [3]) | PARP1 and caspase-3 cleavage (apoptosis induction) (H322 cells [4]; H322 versus H1648 cells, 48 h) | sensitivity of WEE1-reconstituted clone cWEE1-KO[18](RC9) [5] | LYN inhibition (LYN) | SRC inhibition (SRC) | PLK1 inhibition (PLK1 [6]) | PLK1 enrichment in i-AZD1775 pulldown on competition with AZD1775 (PLK1 [7]) | γH2AX in WEE1 knockout clones [8] | apoptosis by PARP1 and caspase 3 cleavage (H322 cells [4]; H322 cells, 0.03 μM BI-2536 compared with 1 μM AZD1775)
C=CCn1c(=O)c2cnc(Nc3ccc(N4CCN(C)CC4)cc3)nc2n1-c1cccc(C(C)(C)O)n1 [AZD1775] | sub- to low micromolar potency | 22 to 34 nM | potently increased | can induce DNA damage | markedly more pronounced in H322 cells than in H1648 | completely reversed the sensitizing effect | potent AZD1775 targets | potent AZD1775 targets | potent AZD1775 targets | completely abrogated its enrichment | further increased γH2AX | 
CC[C@@H]1C(=O)N(C)c2cnc(Nc3ccc(C(=O)NC4CCN(C)CC4)cc3OC)nc2N1C1CCCC1 [BI-2536] |  |  |  |  |  |  |  |  |  |  |  | strongly induced apoptosis; also recorded: higher degree of apoptosis than 1 μM AZD1775
N.N.[Cl][Pt][Cl] [cisplatin] |  |  |  | can induce DNA damage |  |  |  |  |  |  |  | 
